Measurements as given in publication PMC2963086 (Analytical biochemistry, 2010).
“And” between values parts separate entries of the source, which are not always exact repeats. Identical values can stand only once. Like-named read-outs stand apart in the source and are kept apart here.

What was measured:
[1] = Solubility of the solid analog; format: physicochemical; conditions: phosphate buffer and methanol at room temperature
[2] = target: Glucose dehydrogenase (GDH); experiment: Fluorescence titration; format: binding, Bacillus megaterium; conditions: read-out: Kd (Binary); GDH binary complex; fluorescence experiments; pH 7.5
[3] = target: T1, Formate dehydrogenase (FDH) (Candida boidinii, UniProt O13437); experiment: ITC binding of azo-NAD^+ to formate dehydrogenase; conditions: Kd (Binary), FDH binary complex, pH 7.5
T1 sequence (O13437 1-364): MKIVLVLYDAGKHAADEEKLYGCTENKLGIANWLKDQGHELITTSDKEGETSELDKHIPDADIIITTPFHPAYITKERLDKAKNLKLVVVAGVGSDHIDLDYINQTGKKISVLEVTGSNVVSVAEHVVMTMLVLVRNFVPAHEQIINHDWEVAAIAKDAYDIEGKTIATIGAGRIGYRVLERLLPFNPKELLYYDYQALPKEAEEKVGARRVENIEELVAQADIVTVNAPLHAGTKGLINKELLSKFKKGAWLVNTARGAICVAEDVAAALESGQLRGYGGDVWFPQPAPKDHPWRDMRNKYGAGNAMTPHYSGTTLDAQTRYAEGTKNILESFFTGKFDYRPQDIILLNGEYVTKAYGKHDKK
Method in brief: (§1)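 Isothermal titration calorimetry at pH 7.5 with commercial enzymes: Candida boidinii FDH and porcine heart mitochondrial MDH. Titrations of azo-NAD+ with enzyme; for the MDH ternary complex, malate is present. Heats of dilution subtracted from raw heats. Integrated heats fitted to a single-site binding model to give Kd.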

[4] = target: T2, Malate dehydrogenase (MDH) (Sus scrofa, UniProt P00346); experiment: ITC binding of azo-NAD^+ to malate dehydrogenase; format: Porcine heart mitochondria (sus scrofa); conditions: pH 7.5
T2 sequence (P00346 25-338): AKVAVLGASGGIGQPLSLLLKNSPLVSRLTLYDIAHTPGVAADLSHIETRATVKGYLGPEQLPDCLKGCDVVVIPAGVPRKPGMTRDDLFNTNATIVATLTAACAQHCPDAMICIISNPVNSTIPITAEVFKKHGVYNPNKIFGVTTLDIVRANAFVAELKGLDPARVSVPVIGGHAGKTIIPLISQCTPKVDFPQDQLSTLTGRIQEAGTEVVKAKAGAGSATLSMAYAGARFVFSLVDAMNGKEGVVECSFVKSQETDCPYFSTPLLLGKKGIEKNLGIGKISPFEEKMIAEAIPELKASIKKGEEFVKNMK
Method in brief: as §1

[5] = Stability in phosphate buffer by UV absorbance ratio 260/303 nm; format: physicochemical; conditions: phosphate buffer pH 7.5, 24 hrs, 25 °C
[6] = tested on: Glucose dehydrogenase (GDH); experiment: Enzymatic reaction assay, initial rates; format: biochemical, Bacillus megaterium
Method in brief: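 Commercial Bacillus megaterium GDH in a 1 mL UV cuvette with 0.1 M phosphate buffer, pH 7.5, and azo-NAD+ as coenzyme. Initial rates taken over 2 min from the absorbance rise at 340 nm (azo-NADH). Km and kcat obtained by fitting rates against azo-NAD+ concentration to the Michaelis–Menten equation, with Vmax = [E]·kcat.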

[7] = target: T1, Formate dehydrogenase (FDH); experiment: Enzymatic reaction assay, initial rates; format: biochemical
[8] = target: T2, Malate dehydrogenase (MDH); experiment: Enzymatic reaction assay, competitive inhibition, initial rates; format: biochemical, Porcine heart mitochondria (sus scrofa)
[9] = tested on: formate dehydrogenase (FDH); conditions: azide anion with FDH; cited from earlier work
[10] = tested on: Glucose dehydrogenase (GDH); conditions: native NAD^+; cited from earlier work
[11] = target: T1, Formate dehydrogenase (FDH); conditions: native NAD^+, cited from earlier work
[12] = target: T2, Malate dehydrogenase (MDH); conditions: native NAD^+, 37; cited from earlier work
[13] = substrate: [N-]=[N+]=Nc1ccc[n+]([C@@H]2O[C@H](COP(=O)([O-])OP(=O)(O)OC[C@H]3O[C@@H](n4cnc5c(N)ncnc54)[C@H](O)[C@@H]3O)[C@@H](O)[C@H]2O)c1; experiment: Enzymatic reaction assay, initial rates; format: biochemical, Candida boidinii; conditions: other: FDH, azo-NAD^+ as substrate, 0.1 M phosphate buffer pH 7.5
[14] = azo-NAD^+ as substrate, 0.1 M phosphate buffer pH 7.5

Q: With `[N-]=[N+]=Nc1ccc[n+]([C@@H]2O[C@H](COP(=O)([O-])OP(=O)(O)OC[C@H]3O[C@@H](n4cnc5c(N)ncnc54)[C@H](O)[C@@H]3O)[C@@H](O)[C@H]2O)c1` [azo-NAD^+] as the molecule, how does the solubility [1] read?
A: Its solubility is “soluble”.

Q: What about the Kd [2] of the same molecule?
A: The Kd was 300 µM.

Q: And the Kd [3]?
A: Its Kd is 63 µM.

Q: What about the Kd ([4]; Kd (Binary), MDH binary complex) of the same molecule?
A: Its Kd is 152 µM.

Q: And the Kd ([4]; Kd (Ternary), MDH ternary complex with substrate malate)?
A: Its Kd is 70 µM.

Q: What about the “stability (ratio of UV absorbance 260 nm/303 nm unchanged)” value [5] of the same molecule?
A: The value was “stable”.

Q: And the “behaviour as substrate or inhibitor” value [6]?
A: Its value is “substrate”.

Q: What about the Km [6, 14] of the same molecule?
A: Its Km is 72 µM.

Q: And the kcat [6, 14]?
A: The kcat was 344 s⁻¹.

Q: What about the “behaviour as substrate or inhibitor” value [7] of the same molecule?
A: Its value is “substrate”.

Q: What about the Ki [8] of the same molecule?
A: Its Ki is 83 µM.

Q: And the “behaviour as substrate or inhibitor” value ([8]; MDH)?
A: The value was “competitive inhibitor”.

Q: With `[N-]=[N+]=[N-]` [azide anion] as the molecule, how does the binding constant [9] read?
A: Its binding constant is “nanomolar”.

Q: With `NC(=O)c1ccc[n+]([C@@H]2O[C@H](COP(=O)([O-])OP(=O)(O)OC[C@H]3O[C@@H](n4cnc5c(N)ncnc54)[C@H](O)[C@@H]3O)[C@@H](O)[C@H]2O)c1` [NAD^+, nicotinamide adenine dinucleotide] as the molecule, how does the Km [10] read?
A: The Km was 370 µM.

Q: What about the kcat [10] of the same molecule?
A: The kcat was 390 ^d s^−1.

Q: What about the “kcat (turnover number)” value ([11]; Candida Boidinii FDH) of the same molecule?
A: The value was 3.7 s^−1 and 3.7 ^c s^−1.

Q: And the Km ([11]; FDH)?
A: Its Km is 90 µM.

Q: What about the Km [12] of the same molecule?
A: Its Km is 140 µM.

Q: And the kcat ([8]; MDH, native NAD^+, no reference given)?
A: Its kcat is 45 s⁻¹.

B1: Formate dehydrogenase (FDH) ([Candida] boidinii) (protein)
chain: T1 sequence (O13437 1-364)
Q: What does the source list for B1?
A: Km [13]: 378 µM; kcat [13]: 7.5 s⁻¹
